Measured values published in ChEMBL document CHEMBL1148376, “Synthesis, monoamine transporter binding properties, and behavioral pharmacology of a series of 3beta-(substituted phenyl)-2beta-(3'-substituted isoxazol-5-yl)tropanes” (J Med Chem, 2004).

Tests used:
[1] = target: Sodium-dependent dopamine transporter (Rattus norvegicus, UniProt P23977); test: Inhibitory concentration required to inhibit dopamine transporter DAT was determined by using [3H]WIN-35428 radioligand
Method in brief: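 Competition binding at the DAT with 0.5 nM [3H]WIN35,428 (final concentration). Other procedures follow earlier published methods.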

Mus musculus [2] = test: Percent change in locomotor activity in mice at 3 mg/kg i.p. in 1 h.; assay type: functional; details: route intraperitoneal
Method in brief: (§1)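 Mice habituated 1/2 h to photocell activity chambers, then injected ip with compound homogenized in 0.5% methyl cellulose (10 mL/kg); vehicle controls; N = 5 or 6 per dose. Photobeam interruptions recorded in 10-min bins for 4 h, grouped into 1-h bins; one-way ANOVA with Newman-Keuls post hoc test (p < 0.05).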

Mus musculus [3] = test: Percent change in locomotor activity in mice at 3 mg/kg i.p. in 2 h.; assay type: functional; details: route intraperitoneal; method in brief: as §1
Mus musculus [4] = test: Percent change in locomotor activity in mice at 3 mg/kg i.p. in 3 h.; assay type: functional; details: route intraperitoneal; method in brief: as §1
Mus musculus [5] = test: Percent change in locomotor activity in mice at 3 mg/kg i.p. in 4 h.; assay type: functional; details: route intraperitoneal; method in brief: as §1
Mus musculus [6] = test: Percent change in locomotor activity in mice at 1 mg/kg i.p. in 1 h.; assay type: functional; details: route intraperitoneal
Mus musculus [7] = test: Percent change in locomotor activity in mice at 1 mg/kg i.p. in 2 h.; assay type: functional; details: route intraperitoneal; method in brief: as §1
Mus musculus [8] = test: Percent change locomotor activity in mice at 1 mg/kg i.p. in 3 h.; assay type: functional; details: route intraperitoneal; method in brief: as §1
Mus musculus [9] = test: Percent change in locomotor activity in mice at 1 mg/kg i.p. in 4 h.; assay type: functional; details: route intraperitoneal; method in brief: as §1
Mus musculus [10] = test: Percent change from vehicle in locomotor activity in mice at 10 mg/kg (ip) in 1 h; assay type: functional
Mus musculus [11] = test: Percent change from vehicle in locomotor activity in mice at 10 mg/kg (ip) in 2 h; assay type: functional
Mus musculus [12] = test: Percent change from vehicle in locomotor activity in mice at 10 mg/kg (ip) in 3 h; assay type: functional
Mus musculus [13] = test: Percent change from vehicle in locomotor activity in mice at 10 mg/kg (ip) in 4 h; assay type: functional
Mus musculus [14] = organism: Mus musculus; test: Effective dose for locomotor activity in mice in the peak hour.; assay type: functional
Mus musculus [15] = organism: Mus musculus; test: Hour 1 ratio to cocaine was determined for locomotor activity in mice; assay type: functional
[16] = target: T1, Norepinephrine transporter (Rattus norvegicus, UniProt Q9WTR4); test: Binding affinity towards norepinephrine transporter was determined using [3H]nisoxetine radioligand.
T1 sequence (Q9WTR4 whole entry): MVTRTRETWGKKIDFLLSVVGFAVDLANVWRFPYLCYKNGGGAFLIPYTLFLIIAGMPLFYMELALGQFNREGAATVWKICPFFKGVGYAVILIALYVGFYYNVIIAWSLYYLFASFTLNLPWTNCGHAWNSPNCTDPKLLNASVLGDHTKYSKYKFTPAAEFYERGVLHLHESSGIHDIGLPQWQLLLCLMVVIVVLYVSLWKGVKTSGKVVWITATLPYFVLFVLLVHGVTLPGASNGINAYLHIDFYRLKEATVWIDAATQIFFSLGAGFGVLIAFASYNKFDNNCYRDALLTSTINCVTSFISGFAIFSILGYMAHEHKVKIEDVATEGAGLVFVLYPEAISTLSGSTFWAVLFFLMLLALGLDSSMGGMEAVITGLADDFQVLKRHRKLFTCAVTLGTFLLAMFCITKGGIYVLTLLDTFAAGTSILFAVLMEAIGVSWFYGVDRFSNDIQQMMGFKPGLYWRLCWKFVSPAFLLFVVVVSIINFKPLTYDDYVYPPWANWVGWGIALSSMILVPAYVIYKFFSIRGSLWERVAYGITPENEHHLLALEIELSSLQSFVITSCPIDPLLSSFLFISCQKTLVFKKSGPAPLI
Method in brief: (§2)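 Competition binding at the NET with 0.5 nM [3H]nisoxetine (final concentration). Other procedures follow earlier published methods.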

[17] = target: T1, Norepinephrine transporter; test: Inhibition of norepinephrine transporter (NET) determined using [3H]nisoxetine radioligand.; method in brief: as §2
Rattus norvegicus [18] = test: Drug discrimination effect of compound in rats, expressed as percent of rats choosing the cocaine lever at dose 1 mg/kg (ip); assay type: functional
Rattus norvegicus [19] = test: Drug discrimination effect of compound in rats, expressed as percent of rats choosing the cocaine lever at dose 10 mg/kg (ip); assay type: functional
Rattus norvegicus [20] = test: Drug discrimination effect of compound in rats, expressed as percent of rats choosing the cocaine lever at dose 3 mg/kg (ip); assay type: functional
Rattus norvegicus [21] = test: Drug discrimination effect of compound in rats, expressed as percent of rats choosing the cocaine lever at dose 5.6 mg/kg (ip); assay type: functional
[22] = target: T2, Sodium-dependent serotonin transporter (Rattus norvegicus, UniProt P31652); test: Binding affinity towards serotonin transporter 5-HTT was determined using [3H]paroxetine radioligand.
T2 sequence (P31652 whole entry): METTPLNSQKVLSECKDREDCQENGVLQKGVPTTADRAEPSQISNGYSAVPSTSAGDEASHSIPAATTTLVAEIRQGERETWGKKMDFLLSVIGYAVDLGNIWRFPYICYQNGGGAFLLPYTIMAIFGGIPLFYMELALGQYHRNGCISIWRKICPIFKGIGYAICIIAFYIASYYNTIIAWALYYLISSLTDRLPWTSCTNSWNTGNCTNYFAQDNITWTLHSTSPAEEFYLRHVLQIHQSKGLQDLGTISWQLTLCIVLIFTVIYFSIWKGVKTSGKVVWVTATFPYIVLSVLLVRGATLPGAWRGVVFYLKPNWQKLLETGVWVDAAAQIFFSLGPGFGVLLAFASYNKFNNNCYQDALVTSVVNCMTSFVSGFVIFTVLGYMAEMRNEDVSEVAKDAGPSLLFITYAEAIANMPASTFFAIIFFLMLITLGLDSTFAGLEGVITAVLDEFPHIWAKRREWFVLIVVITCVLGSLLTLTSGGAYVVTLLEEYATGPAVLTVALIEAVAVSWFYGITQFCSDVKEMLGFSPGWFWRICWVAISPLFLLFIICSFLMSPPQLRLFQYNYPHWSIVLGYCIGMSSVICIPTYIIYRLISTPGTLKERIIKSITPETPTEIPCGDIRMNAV
Method in brief: (§3)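 Competition binding at the 5-HTT with 0.2 nM [3H]paroxetine (final concentration). Other procedures follow earlier published methods.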

[23] = target: T2, Sodium-dependent serotonin transporter; test: Inhibitory concentration required to inhibit serotonin transporter 5-HTT was determined by using [3H]paroxetine radioligand; method in brief: as §3
Mus musculus [24] = test: Percent change from vehicle in locomotor activity in mice at 0.3 mg/kg (ip) in 1 h; assay type: functional
Mus musculus [25] = test: Percent change from vehicle in locomotor activity in mice at 0.3 mg/kg (ip) in 2 h; assay type: functional
Mus musculus [26] = test: Percent change from vehicle in locomotor activity in mice at 0.3 mg/kg (ip) in 3 h; assay type: functional
Mus musculus [27] = test: Percent change from vehicle in locomotor activity in mice at 0.3 mg/kg (ip) in 4 h; assay type: functional
Rattus norvegicus [28] = test: Drug discrimination effect of compound in rats, expressed as percent of rats choosing the cocaine lever at dose 0.1 mg/kg (ip); assay type: functional
Rattus norvegicus [29] = test: Drug discrimination effect of compound in rats, expressed as percent of rats choosing the cocaine lever at dose 0.17 mg/kg (ip); assay type: functional
Rattus norvegicus [30] = test: Drug discrimination effect of compound in rats, expressed as percent of rats choosing the cocaine lever at dose 0.3 mg/kg (ip); assay type: functional
Rattus norvegicus [31] = test: Effective dose for drug discrimination effect in rat (ip); assay type: functional
Method in brief: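 Cocaine-trained rat drug discrimination, FR10, 10-min sessions. Compound in 0.5% methyl cellulose given ip 15 min before session, usually to 7-8 rats per dose. Doses were raised from ≤20% to ≥80% cocaine-lever choice, capped at 30 mg/kg, >50% loss of pressing, or side effects.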

Rattus norvegicus [32] = test: Drug discrimination effect of compound in rats, expressed as percent of rats choosing the cocaine lever at dose 1.7 mg/kg (ip); assay type: functional
Rattus norvegicus [33] = test: Drug discrimination effect of compound in rats, expressed as percent of rats choosing the cocaine lever at dose 0.56 mg/kg (ip); assay type: functional

Sodium-dependent dopamine transporter, sequence (P23977 whole entry): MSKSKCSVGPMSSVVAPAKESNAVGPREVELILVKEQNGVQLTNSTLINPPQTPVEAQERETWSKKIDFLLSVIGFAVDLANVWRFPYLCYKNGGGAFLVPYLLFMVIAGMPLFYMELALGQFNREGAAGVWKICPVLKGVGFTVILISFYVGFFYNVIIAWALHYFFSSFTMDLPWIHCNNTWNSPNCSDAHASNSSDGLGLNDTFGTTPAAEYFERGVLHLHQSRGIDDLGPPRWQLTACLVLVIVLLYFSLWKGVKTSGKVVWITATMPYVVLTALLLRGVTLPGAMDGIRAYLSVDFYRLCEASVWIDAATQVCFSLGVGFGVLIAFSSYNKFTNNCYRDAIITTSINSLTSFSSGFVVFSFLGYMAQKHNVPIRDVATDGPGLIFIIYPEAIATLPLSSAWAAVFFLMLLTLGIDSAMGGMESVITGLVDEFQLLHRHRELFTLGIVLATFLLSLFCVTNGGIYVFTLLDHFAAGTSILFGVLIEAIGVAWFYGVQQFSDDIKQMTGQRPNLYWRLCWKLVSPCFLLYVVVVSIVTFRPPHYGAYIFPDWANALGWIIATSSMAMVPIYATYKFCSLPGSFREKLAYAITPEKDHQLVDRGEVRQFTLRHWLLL

| SMILES | IC50 [1] | Change (Mus musculus [2]) | Change (Mus musculus [3]) | Change (Mus musculus [4]) | Change (Mus musculus [5]) | Change (Mus musculus [6]) | Change (Mus musculus [7]) | Change (Mus musculus [8]) | Change (Mus musculus [9]) | ED50 (Mus musculus [14]) | Ratio (Mus musculus [15]) | Ki [16] | IC50 [17] | Drug discrimination effect (Rattus norvegicus [18]) | Drug discrimination effect (Rattus norvegicus [20]) | Ki [22] | IC50 [23] | Change (Mus musculus [24]) | Change (Mus musculus [25]) | ED50 (Rattus norvegicus [31]) | other results |
| --- | --- | --- | --- | --- | --- | --- | --- | --- | --- | --- | --- | --- | --- | --- | --- | --- | --- | --- | --- | --- | --- |
| COc1ccc(-c2cc(C3C(c4ccc(Cl)cc4)CC4CCC3N4C)on2)cc1 (configuration not stated) | 1.57 nM | 197% | 481% | 662% | 335% | 0% | 51% | 101% | -21% | 3.7 mg/kg | 1.2 | 454 nM | 762 nM | 0% | 0% | 535 nM | 5.88 µM | – | – | – | Change (Mus musculus [10]): 521%; Change (Mus musculus [11]): 1337%; Change (Mus musculus [12]): 2830%; Change (Mus musculus [13]): 2120%; Drug discrimination effect (Rattus norvegicus [19]): 50%; Drug discrimination effect (Rattus norvegicus [21]): 43% |
| Cc1ccc(C2CC3CCC(C2c2ccno2)N3C)cc1 (configuration not stated) | 1.37 nM | 698% | 666% | 571% | 125% | 319% | 214% | 48% | -32% | 1 mg/kg | – | – | – | 100% | – | 38 nM | 0.414 µM | -13% | -12% | 0.19 mg/kg | Change (Mus musculus [26]): 136%; Change (Mus musculus [27]): -28%; Drug discrimination effect (Rattus norvegicus [28]): 0%; Drug discrimination effect (Rattus norvegicus [29]): 43%; Drug discrimination effect (Rattus norvegicus [30]): 83% |
| Cc1ccc(-c2cc(C3C(c4ccc(Cl)cc4)CC4CCC3N4C)on2)cc1 (configuration not stated) | 4.09 nM | 23% | 153% | 265% | 119% | 8% | 44% | -49% | 170% | 3.9 mg/kg | 0.7 | 1030 nM | 1710 nM | 14% | 14% | 522 nM | 5.74 µM | – | – | 5.95 mg/kg | Change (Mus musculus [10]): 308%; Change (Mus musculus [11]): 1034%; Change (Mus musculus [12]): 1024%; Change (Mus musculus [13]): 493%; Drug discrimination effect (Rattus norvegicus [19]): 88%; Drug discrimination effect (Rattus norvegicus [21]): 50% |
| CCc1cc(C2C(c3ccc(C)cc3)CC3CCC2N3C)on1 (configuration not stated) | 1.62 nM | 613% | 893% | 725% | 81% | 449% | 489% | 222% | 48% | 0.9 mg/kg | 1.4 | 180 nM | 299 nM | 75% | – | 582 nM | 6.4 µM | 34% | 99% | 0.82 mg/kg | Change (Mus musculus [26]): 173%; Change (Mus musculus [27]): -72%; Drug discrimination effect (Rattus norvegicus [30]): 0%; Drug discrimination effect (Rattus norvegicus [32]): 100%; Drug discrimination effect (Rattus norvegicus [33]): 14% |
| CC(C)c1cc(C2C(c3ccc(Cl)cc3)CC3CCC2N3C)on1 (configuration not stated) | 1.19 nM | 876% | 995% | 680% | 1745% | 370% | 632% | 188% | -2% | 0.8 mg/kg | 1.9 | 575 nM | 954 nM | 13% | 63% | 211 nM | 2.32 µM | 34% | 41% | – | Change (Mus musculus [26]): -21%; Change (Mus musculus [27]): -39%; Drug discrimination effect (Rattus norvegicus [32]): 25% |
| CN1C2CCC1C(c1ccno1)C(c1ccc(Cl)cc1)C2 (configuration not stated) | 0.77 nM | 486% | 137% | -40% | -71% | 186% | 284% | 345% | 182% | 1.2 mg/kg | 1.1 | 52 nM | 87 nM | 100% | – | 8.2 nM | 0.091 µM | 57% | 86% | 0.41 mg/kg | Change (Mus musculus [26]): 70%; Change (Mus musculus [27]): -20%; Drug discrimination effect (Rattus norvegicus [28]): 13%; Drug discrimination effect (Rattus norvegicus [29]): 29%; Drug discrimination effect (Rattus norvegicus [30]): 63%; Drug discrimination effect (Rattus norvegicus [33]): 25% |
| CN1C2CCC1C(c1cc(-c3ccc(Cl)cc3)no1)C(c1ccc(Cl)cc1)C2 (configuration not stated) | 6.42 nM | 59% | 237% | 298% | 389% | 15% | 19% | 74% | 39% | 3.6 mg/kg | 0.4 | 3790 nM | 5290 nM | 0% | 13% | – | > 76 µM | – | – | – | Change (Mus musculus [10]): 166%; Change (Mus musculus [11]): 612%; Change (Mus musculus [12]): 838%; Change (Mus musculus [13]): 1372%; Drug discrimination effect (Rattus norvegicus [19]): 50%; Drug discrimination effect (Rattus norvegicus [21]): 0% |
| Cc1ccc(C2CC3CCC(C2c2cc(C)no2)N3C)cc1 (configuration not stated) | 0.93 nM | 478% | 552% | 986% | 221% | 341% | 413% | 392% | 78% | 1.1 mg/kg | 1.1 | 153 nM | 254 nM | – | – | 348 nM | – | 140% | 156% | 0.28 mg/kg | Change (Mus musculus [26]): 75%; Change (Mus musculus [27]): 48%; Drug discrimination effect (Rattus norvegicus [28]): 13%; Drug discrimination effect (Rattus norvegicus [29]): 0%; Drug discrimination effect (Rattus norvegicus [30]): 83% |
| CN1C2CCC1C(c1cc(C(C)(C)C)no1)C(c1ccc(Cl)cc1)C2 (configuration not stated) | 7.31 nM | 112% | 204% | 206% | -29% | 41% | 103% | 135% | 33% | 4 mg/kg | 0.9 | 3810 nM | 6320 nM | 0% | 50% | 3350 nM | 36.8 µM | – | – | 3.04 mg/kg | Change (Mus musculus [10]): 388%; Change (Mus musculus [11]): 769%; Change (Mus musculus [12]): 1272%; Change (Mus musculus [13]): 229%; Drug discrimination effect (Rattus norvegicus [19]): 83%; Drug discrimination effect (Rattus norvegicus [21]): 88% |
